This is a sample that favours compounds with a hit; in the whole collection about 11% have one here.
M1 ag: M1 muscarinic receptor agonists, primary screen, CHO-M1 cells, Fluo-4 calcium, agonist mode; actives 3% (n = 64,000); B-score at 10 µM; Fluo-4 calcium fluorescence; stronger effect = higher value; Muscarinic acetylcholine receptor M1;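 active means fluorescence rise, raw or as B-score row- and column-corrected plate score, outside the 99.7% band of its plate's samples, either direction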
M1 antag: antagonists of rat M1 muscarinic receptor. Muscarinic acetylcholine receptor M1 (Rattus norvegicus), P08482. CHO-M1 cells, Fluo-4 calcium, ACh EC80 antagonist mode; stronger effect = lower value. B-score at 10 µM. actives 3.4% (n = 64,000);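 active means calcium fluorescence response, raw or row-and-column corrected B-score, differing from the plate sample mean either way at a set confidence level, mostly lower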
RORA act: activators of orphan receptor RORA, primary screen, cell-based, luminescence; AID 560, 2006; activation, % at 10 µM; CHO-K1 Gal4-RORA LBD luciferase reporter; percent increase over mock-subtracted basal signal; Nuclear receptor ROR-alpha (Homo sapiens), P35398; actives 1.5% (n = 65,000);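 active means activation above the mean of all tested compounds plus 3 SD, cut at about 49% in these data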;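 further: 0% = DMSO-treated RORA cells and 100% = added signal equal to DMSO minus mock-transfected cells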
SF1 activator: activators of human SF-1, primary screen, cell-based, CHO-K1, Gal4-SF-1 LBD, luciferase luminescence; CHO-K1 Gal4-SF-1 LBD luciferase reporter; % increase over DMSO SF-1-specific signal; activation, % at 10 µM; actives 1.9% (n = 65,000);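 active means activation above the mean activation of all tested compounds plus 3 SD, cut at about 50% in these data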
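System: CHO-K1 cells with Gal4–hSF-1 LBD chimera plus Gal4-driven luciferase; quantity: 4,000 CHO-K1 cells per well; compound: one dose, 10 µM compound, 1% DMSO; times: 20 h compound treatment, 37 °C; measured by: SteadyLite luciferase luminescence; read-out: percent activation versus DMSO; benchmarks: DMSO and mock-transfected background; replicates: one test per compound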
D1 mod: D1 CRE-luciferase signal change, two-sided – cell-based, HEK293 D1, dopamine EC30, D1 allosteric modulator project, primary screen. D(1A) dopamine receptor (Homo sapiens), P21728. dopamine EC30 potentiation; actives deviate in either direction. B-score at 10 µM. actives 5.9% (n = 58,000). AID 641, 2007;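 active means luminescence count or its row- and column-corrected plate score outside the 99.7% band of the plate's sample wells, on either side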
Target sequence (P21728 whole entry, looked up): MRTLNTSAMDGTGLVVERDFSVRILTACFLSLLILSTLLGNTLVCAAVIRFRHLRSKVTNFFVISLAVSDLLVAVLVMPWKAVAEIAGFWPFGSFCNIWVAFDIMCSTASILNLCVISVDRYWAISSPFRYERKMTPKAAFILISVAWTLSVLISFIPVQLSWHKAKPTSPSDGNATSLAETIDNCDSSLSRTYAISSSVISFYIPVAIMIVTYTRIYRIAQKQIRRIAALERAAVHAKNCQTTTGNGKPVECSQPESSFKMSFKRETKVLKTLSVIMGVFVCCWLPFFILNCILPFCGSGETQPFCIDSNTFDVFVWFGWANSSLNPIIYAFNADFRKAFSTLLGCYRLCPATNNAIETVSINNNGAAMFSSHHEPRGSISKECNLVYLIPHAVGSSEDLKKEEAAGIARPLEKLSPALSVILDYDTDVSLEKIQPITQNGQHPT
mHtt clearance: clearance of mutant huntingtin inclusions, primary screen, imaging, HeLa Exon1htt(103Q)mCFP, confocal imaging. inhibition, % at 1.5 µM. aggregate imaging; zero = plate's median compound well. actives 0.42% (n = 47,000);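 active means inhibition of aggregate fluorescence above about 70%, also judged a hit by eye on the cell image, limit read from the data, passing the limit was not always enough; inconclusive means no rule stated for this call; inactive means not judged a hit on image review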;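 further: cells exposed to compound for three days before fixation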
M1 antag confirm: rat M1 muscarinic receptor antagonists, confirmation, CHO cells, Fluo-4 calcium, duplicate; shares compounds with M1 antag; ACh EC80 antagonism; stronger effect = lower value; calcium response (max-min fluorescence) at 10 µM; actives 43% (n = 1,700); AID 677, 2007;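 active means calcium response below the same-plate mean of wells given acetylcholine alone at its 80%-effect dose, minus 3 SD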;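 further: raw fluorescence intensity difference in arbitrary instrument units and not normalized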
mGluR4 antag: human mGluR4 response to M1 antagonist hits, M1 allosteric modulator project, cell-based, antagonist mode, secondary assay 1 | shares compounds with M1 antag | CHO-mGluR4 calcium flux, Fluo-4 fluorescence, glutamate EC80; stronger effect = lower value | fluorescence response (max-min) at 10 µM | actives 0.9% (n = 1,700);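 active means fluorescence response below the plate's average for near-maximal glutamate wells, less 3 SD of those wells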;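 further: raw unnormalized fluorescence span taken in the window right after glutamate addition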
An asterisk follows results filed as active; ? = inconclusive; . = not tested or not shown.

SMILES	M1 ag	M1 antag	RORA act	SF1 activator	D1 mod	mHtt clearance	M1 antag confirm	mGluR4 antag
O=C(Cc1ccc(Cl)cc1)NCC(=O)N1CCCC1	0.02	-0.016	-15	-14	0.15	.	.	.
N#Cc1c(NC(=O)CN2CCCCC2)sc2c1CCC2	-0.051	0.6	-6	-17	1	-17	.	.
CCOC(=O)c1ccc(Nc2nnc3nc(C)cc(C)n23)cc1	-0.71	-1.2*	-9	-3	0.25	20	466	214
O=C(CC(c1ccccc1)c1cc(Cl)ccc1O)N1CCOCC1 (configuration not stated)	0.17	-2.6*	-8	-2	-1.2	-11	477	214
Nc1ncnc2nc(SCCN3CCCCC3)[nH]c12	-0.3	-2.8*	9	-4	0.13	30	680	237
CN(C)S(=O)(=O)c1cccc(-c2cn3ccccc3n2)c1	-0.095	-1.6	-8	2	-0.14	-8	.	.
O=C(NCc1ccccn1)C1CCC(=O)N1C1CCCCC1 (configuration not stated)	.	.	.	.	.	-150	.	.
O=C(Nc1ccccc1C(=O)NCc1ccc(Cl)cc1)c1ccco1	0.75	-0.019	-8	-2	1.6	10	.	.
CC1(C)CC(=O)C2=C(C1)NC(=O)CC2c1ccc(N(CCC#N)CCC#N)cc1 (configuration not stated)	0.14	0.0062	-20	-9	.	.	.	.
CCN(CC)S(=O)(=O)c1ccc2[nH]c(=O)[nH]c2c1	-0.93	-0.37	-17	8	0.23	.	.	.
COc1ccc(O)c(CN2CCN(C/C=C/c3ccccc3)CC2)c1	-2.4	-11*	1	4	.	.	454*	187
Cc1nnc(SCC(=O)N2CCC(Cc3ccccc3)CC2)n(N)c1=O	-0.11	-3*	3	6	-0.76	.	559	231
CCc1nnc(SCC(=O)N2CCCc3ccccc32)nc1CC	0.25	-3.3*	10	0	-0.51	-45	655	239
CC(=O)C1=C(NC(=O)c2ccc(F)cc2)CC2C1C2(C)C (configuration not stated)	.	.	.	.	.	-10	.	.
O=C(Nc1ccccc1)N1CCCC(c2nc(-c3cccs3)no2)C1 (configuration not stated)	-0.11	-0.26	9	26	0.59	.	.	.
Cc1ccc(N(C=NC#N)CC(=O)N2CCN(c3ccccc3)CC2)cc1	0.2	-3.4*	3	-3	0.63	-36	565	212
c1cc2c(cc1C1CCCN1)OCCCO2 (configuration not stated)	0.53	-3.7*	-7	2	.	8	513*	239
O=C(NCC1CCS(=O)(=O)C1)NCC1CCS(=O)(=O)C1 (configuration not stated)	0.39	0.83	-4	-5	.	.	.	.
CCC(=O)Nc1ccc(N2CCN(Cc3ccccc3F)CC2)cc1	0.55	-2.6*	2	6	-0.81	64	630	226
CCOc1ccc(-c2nc(=S)[nH][nH]2)cc1	1.5	-5.2*	26	34	-0.27	-32	638	242
O=C(Cn1cc(/C=N/O)c2ccccc21)N1CCOCC1	-0.67	-2.2*	3	6	-0.069	.	669	264
CCN1CCN(Cc2nc3c(c(=O)n(C)c(=O)n3C)n2Cc2cccc3ccccc23)CC1	0.32	-2.8*	-3	5	-0.041	-87	620	255
Cc1cccc(NC(=O)Nc2cccc(F)c2)n1	0.29	0.0062	46	18	2.5	28	.	.
CCOC(=O)c1[nH]c2ccc(Br)cc2c1NC(=O)CCN1CCCCC1	-0.58	-15*	-15	-10	-0.75	-2	25*	143*
O=C(CN1C(=O)CSc2ccccc21)NC1CCCC1	0.59	-0.032	-10	-1	0.25	.	.	.
SMILES	M1 ag	M1 antag	RORA act	SF1 activator	D1 mod	mHtt clearance	M1 antag confirm	mGluR4 antag
c1ccc(N2CCN(c3c4c(nc5ncnn35)CCC4)CC2)cc1	-2.4	0.58	0	-12	-0.047	.	.	.
CC(C)NC(=O)N(O)C1N(Cc2ccc3c(c2)OCO3)C(=S)SC1(C)C (configuration not stated)	0.0016	0.018	4	1	-0.63	.	.	.
Cc1cc(OCC(=O)Nc2ccc(S(=O)(=O)N3CCN(C)CC3)cc2)cc(C)c1Cl	0.0092	-1.7*	1	-3	-6.5*	9	377*	206
COc1ccc(NC(=O)C2CCN(S(=O)(=O)c3cccnc3)CC2)cc1Cl	0.0077	-0.49	0	0	-0.099	.	.	.
O=C(NCC(F)(F)F)N1CCOCC1	0.6	0.52	-19	-3	0.98	.	.	.
COc1ccccc1C(c1nnnn1C1CCCC1)N1CCN2CCCC2C1 (configuration not stated)	0.93	-3.8*	-4	-13	.	28	473*	251
CN1C(=O)c2c(sc3c2CCCC3)NC1c1ccccc1O (configuration not stated)	-0.46	-2.7*	18	30	-0.51	.	554	205
O=C(COc1ccc(-c2nnco2)cc1)NC1CCCc2ccccc21 (configuration not stated)	-0.91	-0.02	-21	3	1.2	.	.	.
CCOC(=O)CSc1nc2ccccc2c(=O)n1Cc1ccco1	-0.3	-2.9	-4	-3	.	.	.	.
Cc1cc(C)n(-c2nc3ccccc3nc2N2CCN(S(=O)(=O)c3ccc(F)c(C)c3)CC2)n1	-1.4	0.095	4	-9	0.14	-148	.	.
CCOCCCNCC(=O)N1CCN(S(=O)(=O)c2ccc(C)cc2)CC1	0.31	-0.58	-24	-1	-0.92	.	.	.
COc1ccc2[nH]c3c(c2c1)CN(C)CC3	0.76	-1.9*	25	0	-2.6	3	448	193
O=C(Nc1ccc2c(c1)OCO2)c1ccc(COc2ccc3c(c2)CCC3)o1	-0.66	-1.9*	-13	61*	0.36	.	647	232
Cc1cc(C)nc(SCC(=O)Oc2ccc3oc(=O)cc(C)c3c2)n1	-0.31	-2.6*	-9	4	-0.03	.	685	163
CCn1c(NC(C)=O)nc2ccccc21	.	.	.	.	.	-38	.	.
COc1ccc(N2C(=O)CC(N3CCN(C4CCc5ccccc5C4)CC3)C2=O)cc1 (configuration not stated)	0.049	-2.3*	-5	-10	-0.35	29	435	223
